Data: ChEMBL document CHEMBL4196194, “De Novo Design of α-Helical Lipopeptides Targeting Viral Fusion Proteins: A Promising Strategy for Relatively Broad-Spectrum Antiviral Drug Discovery” (J Med Chem, 2018)
Calls of active or inactive are those of the source. No cut-off for these calls is given here. Where a SMILES comes first, the peptide text is derived from it. [ ]: non-standard residue; d: D form. The star is where a group is joined. Palmitoyl = CCCCCCCCCCCCCCCC(=O)*; βAla = NCCC(=O)O

What was measured:
[1] = AUC (0 to t) in Sprague-Dawley rat at 5 mg/kg, iv administered as single dose by LC-MS/MS analysis; assay type: ADME, organism-based; settings: in vivo
[2] = Selectivity index, ratio of CC50 for cytotoxicity in MDCK cells to EC50 for antiviral activity against Influenza A virus (A/Hong Kong/8/1968([…])) infected in HEK293T cells; assay type: toxicity, cell-based; settings: dog
[3] = Cytotoxicity in human HuH7 cells assessed as reduction in cell viability incubated for 48 hrs by CCK8 assay; assay type: cell-based, Huh-7
Procedure, shortened: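 Huh-7 cells (1 × 10^5 cells/mL suspension seeded) grown 12 h at 37 °C, 5% CO2, then serially diluted peptide added for 48 h; untreated blank and Triton X-100 controls. CCK-8 added for 2 h, absorbance at 450 nm.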

Influenza A virus = assay: Binding affinity to influenza A virus hemagglutinin 2 synthetic peptide N66 at pH 5 by sedimentation velocity analysis
Procedure, shortened: (§1)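 Complexes at 150 μM final: with HR1P 30 min at 25 °C in 10 mM phosphate pH 7.4; with N66 30 min at 30 °C in sodium acetate/phosphate/NaCl pH 5.0. Sedimentation velocity at 280 nm, 3000 then 60000 rpm, 25 °C; c(s) distribution and molecular weight derived.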

Rattus norvegicus = assay: MRT (0 to t) in Sprague-Dawley rat at 5 mg/kg, iv administered as single dose by LC-MS/MS analysis; assay type: ADME, organism-based; settings: in vivo
[4] = tested on: Middle East respiratory syndrome-related coronavirus; assay: Binding affinity to MERS-CoV spike protein synthetic peptide HR1P at 75 uM incubated for 30 mins by Coomassie blue R250 staining based native polyacrylamide gel electrophoresis method
Procedure, shortened: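 Equimolar mix with HR1P (150 μM each) in 10 mM phosphate pH 7.4, 30 min at 25 °C; diluted 1:1 in β-alanine–formic acid sample buffer, run on 15% β-alanine–formic acid gel at pH 3.4 (90 V then 150 V, 2.5 h); Coomassie R250 stain.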

[5] = tested on: Middle East respiratory syndrome-related coronavirus; assay: Binding affinity to MERS-CoV spike protein synthetic peptide HR1P at pH 7.4 by sedimentation velocity analysis; procedure, shortened: as §1

In the case of CCCCCCCCCCCCCCCC(=O)NCCCC[C@H](NC(=O)CCNC(=O)[C@H](CCCCN)NC(=O)[C@H](CCCCN)NC(=O)[C@H](CCC(N)=O)NC(=O)[C@@H](NC(=O)[C@H](CCC(=O)O)NC(=O)[C@H](CCC(=O)O)NC(=O)[C@@H](NC(=O)[C@H](CCCCN)NC(=O)[C@H](CCCCN)NC(=O)[C@H](CCC(N)=O)NC(=O)[C@@H](NC(=O)[C@H](CCC(=O)O)NC(=O)[C@H](CCC(=O)O)NC(=O)[C@@H](NC(=O)[C@H](CCCCN)NC(=O)[C@H](CCCCN)NC(=O)[C@H](CCC(N)=O)NC(=O)[C@@H](NC(=O)[C@H](CCC(=O)O)NC(=O)[C@H](CCC(=O)O)NC(=O)[C@@H](NC(=O)[C@H](CCCCN)NC(=O)[C@H](CCCCN)NC(=O)[C@H](CCC(N)=O)NC(=O)[C@@H](NC(=O)[C@H](CCC(=O)O)NC(=O)[C@H](CCC(=O)O)NC(=O)[C@@H](NC(=O)[C@H](CCCCN)NC(=O)[C@H](CCCCN)NC(=O)[C@H](CCC(N)=O)NC(=O)[C@@H](NC(=O)[C@H](CCC(=O)O)NC(=O)[C@H](CCC(=O)O)NC(=O)[C@@H](NC(C)=O)[C@@H](C)CC)[C@@H](C)CC)[C@@H](C)CC)[C@@H](C)CC)[C@@H](C)CC)[C@@H](C)CC)[C@@H](C)CC)[C@@H](C)CC)[C@@H](C)CC)[C@@H](C)CC)C(N)=O (Ac-IEEIQKKIEEIQKKIEEIQKKIEEIQKKIEEIQKK[βAla]K(Palmitoyl)-NH2), the AUC(0-t) [1] is reported as 235 µg·h/mL, the selectivity ratio [2] is reported as > 143 and the CC50 at 48 h [3] is reported as > 100 µM. The Activity (Influenza A virus) was “Active”, the “MRT(t)” value (Rattus norvegicus) was 4.1 h and the Activity [4] was “Active”. For the same compound, the Activity [5] was “Active”.
